Measurements of several laboratories.
Protocols differ between the studies behind these lines.
Target: Serine/threonine-protein kinase WNK2 (WNK2, Homo sapiens, UniProt Q9Y3S1)

SMILES | read-out | mode | technique | concentration | quantity | value
COCCOc1nc(-c2ccc(Cl)nc2)nc2c1CN(C(=O)c1ncn3ccccc13)CC2 | cell-free assay |  | competition with immobilised ligand | 0.1 µM | remaining binding | 100%
Nc1ncnc2occ(-c3ccc(NC(=O)Nc4cc(C(F)(F)F)ccc4F)cc3)c12 | cell-free assay | inhibitor |  | 20 µM | remaining signal | 65%
O=C(Nc1cnn(-c2csc(C(=O)NC3COC3)c2)c1)Nc1c(F)cccc1Cl | enzyme activity | inhibitor |  | 5 µM | remaining activity | 91.9%
CC(C)(O)[C@H]1CC[C@H](Nc2ccc3ncc(-c4cccc(C(F)(F)F)c4)n3n2)CC1 | enzyme activity | inhibitor |  | 1 µM | remaining activity | 86.2%
Cc1sc(C(=O)NC2COC2)cc1-n1cc(NC(=O)Nc2c(F)cccc2Cl)cn1 | enzyme activity | inhibitor |  | 10 µM | remaining activity | 91.1%
O=C(O)[C@@H]1[C@@H](Cn2nnc3ccccc3c2=O)CC[C@H]1C(=O)c1ccc(OCCC2CCOCC2)cc1 | cell-free assay |  | competition with immobilised ligand | 1 µM | remaining binding | 82%
CC(C)(C)c1nc(-c2cccc(NS(=O)(=O)c3c(F)cccc3F)c2F)c(-c2ccnc(N)n2)s1 | enzyme activity | inhibitor | radiometric | 1 µM | remaining activity | 103%
O=C(Nc1cnc(Oc2ccc(F)cc2)nc1)N1CCc2ncccc2[C@@H]1c1ccc(F)cc1 | cell-free assay |  | competition with immobilised ligand | 1 µM | remaining binding | 79%
COc1cc(Cl)c(C(=O)N[C@@H](CN[C@H]2CC[C@@H](N)CC2)Cc2ccc(C#N)cc2)cc1-c1ccc(CN[C@H](C)c2ccc(C)cc2)o1 | enzyme activity | inhibitor |  | 1 µM | remaining activity | 101%
CN(CCCC(F)(F)F)c1nccc(-c2cnn3ncccc23)n1 | binding |  |  | 1 µM | remaining binding | 100%
O=C(NC[C@@H]1[C@H]2CN(C(=O)OCc3cc(C(F)(F)F)cc(C(F)(F)F)c3)C[C@@H]12)c1ccc2[nH]nnc2c1 | cell-free assay |  | competition with immobilised ligand | 1 µM | remaining binding | 84%
CCN(CC)CCNC(=O)c1c(C)[nH]c(/C=C2\C(=O)Nc3ccc(F)cc32)c1C | enzyme activity | inhibitor |  | 0.3 µM | inhibition | 3%
CNC(=O)Nc1ccc2c(c1)[C@@]1(CC2)OC(=O)N(CC(=O)N(Cc2ccc(F)cc2)[C@@H](C)C(F)(F)F)C1=O | cell-free assay |  | competition with immobilised ligand | 1 µM | remaining binding | 59%
N#CCCc1ccc2c(c1)-c1[nH]c3ccc([N+](=O)[O-])cc3c1CC(=O)N2 | cell-free assay |  |  | 0.5 µM | remaining signal | 112%
CCCS(=O)(=O)Nc1ccc(F)c(C(=O)c2c[nH]c3ncc(-c4ccc(Cl)cc4)cc23)c1F | enzyme activity | inhibitor |  | 1 µM | inhibition | < 10%
Cc1ccc(Nc2nccc(N(C)c3ccc4c(C)n(C)nc4c3)n2)cc1S(N)(=O)=O | enzyme activity | inhibitor |  | 0.3 µM | inhibition | 2%
Cc1cc(NC(=O)c2cccc3cc(-c4cccc5[nH]nc(N)c45)ccc23)ccc1F | enzyme activity | inhibitor |  | 0.1 µM | activity vs control | 98%
O=C(N1CCS(=O)(=O)CC1)N1C[C@H](c2ccc(OC(F)(F)F)cc2)C[C@H](c2nc(C3CC3)no2)C1 | cell-free assay |  | competition with immobilised ligand | 1 µM | remaining binding | 73%
CNC(=O)c1cc(Oc2ccc(NC(=O)Nc3ccc(Cl)c(C(F)(F)F)c3)cc2)ccn1 | enzyme activity | inhibitor |  | 0.3 µM | inhibition | 1%
